Experimental findings from publication PMC2738612 (Biochemistry, 2009) are described below.

One assay deals with native type I collagen. In words: Surface plasmon resonance binding to immobilized native type I collagen. Details: species or system rat. The note with it: 1 µM analyte, Biacore buffer pH 7.4; compared to WT CBD. Put shortly:
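Native non-pepsin-treated acid-soluble rat tail type I collagen in 10 mM sodium acetate, pH 4.5, was amine-coupled to EDC/NHS-activated CM5 chips at ~3000 RU, then ethanolamine-blocked; an uncoated flow cell served as control. Analytes at 1 µM in 10 mM HEPES, 150 mM NaCl, 0.005% P20, pH 7.4, flowed at 5 µl/min for 6 min. RU were averaged over 5 s before injection end. Chips were regenerated with 6 M guanidine-HCl, with WT CBD run at the start and end of each series.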
A general note: SPR reads the build-up and loss of mass on a sensor chip optically.

For assay [1], the system named is gelatin (denatured type I collagen). In words: Surface plasmon resonance binding to immobilized gelatin. The note with it: 1 µM analyte, Biacore buffer pH 7.4; compared to WT CBD. Also on record: species or system rat.

B1: E^321A: rCBD variant, single-point alanine substitution at E^321, module 2 (protein)
chain: APSPIIKFPGDVAPKTDKELAVQYLNTFYGCPKESCNLFVLKDTLKKMQKFFGLPQTGDLDQNTIETMRKPRCGNPDVANYNFFPRKPKWDKNQITYRIIGYTPDLDPETVDDAFARAFQVWSDVTPLRFSRIHDGEADIMINFGRWEHGDGYPFDGKDGLLAHAFAPGTGVGGDSHFDDDELWTLGEGQVVRVKYGNADGEYCKFPFLFNGKEYNSCTDTGRSDGFLWCSTTYNFEKDGKYGFCPHEALFTMGGNAEGQPCKFPFRFQGTSYDSCTTEGRTDGYRWCGTTADYDRDKKYGFCPETAMSTVGGNSEGAPCVFPFTFLGNKYESCTSAGRSDGKMWCATTANYDDDRKWGFCPDQGYSLFLVAAHEFGHAMGLEHSQDPGALMAPIYTYTKNFRLSQDDIKGIQELYGASPDIDLGTGPTPTLGPVTPEICKQDIVFDGIAQIRGEIFFFKDRFIWRTVTPRDKPMGPLLVATFWPELPEKIDAVYEAPQEEKAVFFAGNEYWIYSASTLERGYPKPLTSLGLPPDVQRVDAAFNWSKNKKTYIFAGDKFWRYNEVKKKMDPGFPKLIADAWNAIPDNLDAVVDLQGGGHSYFFKGAYYLKLENQSLKSVKFGSIKSDWLGC
modifications: biotinylated for the microwell assay; left off: His tag, end not stated, state not stated
B1: the “binding to native type I collagen (SPR, RU)” value with native type I collagen is “no reduction in collagen-binding”. The “binding to gelatin / denatured type I collagen (SPR, RU)” value in assay [1] is “no reduction in collagen-binding”.

B2: Y^323A: rCBD variant, single-point alanine substitution at Y^323, module 2 (protein)
chain: APSPIIKFPGDVAPKTDKELAVQYLNTFYGCPKESCNLFVLKDTLKKMQKFFGLPQTGDLDQNTIETMRKPRCGNPDVANYNFFPRKPKWDKNQITYRIIGYTPDLDPETVDDAFARAFQVWSDVTPLRFSRIHDGEADIMINFGRWEHGDGYPFDGKDGLLAHAFAPGTGVGGDSHFDDDELWTLGEGQVVRVKYGNADGEYCKFPFLFNGKEYNSCTDTGRSDGFLWCSTTYNFEKDGKYGFCPHEALFTMGGNAEGQPCKFPFRFQGTSYDSCTTEGRTDGYRWCGTTEDADRDKKYGFCPETAMSTVGGNSEGAPCVFPFTFLGNKYESCTSAGRSDGKMWCATTANYDDDRKWGFCPDQGYSLFLVAAHEFGHAMGLEHSQDPGALMAPIYTYTKNFRLSQDDIKGIQELYGASPDIDLGTGPTPTLGPVTPEICKQDIVFDGIAQIRGEIFFFKDRFIWRTVTPRDKPMGPLLVATFWPELPEKIDAVYEAPQEEKAVFFAGNEYWIYSASTLERGYPKPLTSLGLPPDVQRVDAAFNWSKNKKTYIFAGDKFWRYNEVKKKMDPGFPKLIADAWNAIPDNLDAVVDLQGGGHSYFFKGAYYLKLENQSLKSVKFGSIKSDWLGC
modifications: biotinylated for the microwell assay; left off: His tag, end not stated, state not stated
Consider B2, for which the “binding to native type I collagen (SPR, RU)” value in the assay with native type I collagen is “strong reduction in binding”. Moreover, the “binding to gelatin / denatured type I collagen (SPR, RU)” value in assay [1] was “strong reduction in binding”.

B3: F^280A: rCBD variant, single-point alanine substitution at F^280, negative control (protein)
chain: APSPIIKFPGDVAPKTDKELAVQYLNTFYGCPKESCNLFVLKDTLKKMQKFFGLPQTGDLDQNTIETMRKPRCGNPDVANYNFFPRKPKWDKNQITYRIIGYTPDLDPETVDDAFARAFQVWSDVTPLRFSRIHDGEADIMINFGRWEHGDGYPFDGKDGLLAHAFAPGTGVGGDSHFDDDELWTLGEGQVVRVKYGNADGEYCKFPFLFNGKEYNSCTDTGRSDGFLWCSTTYNFEKDGKYGFCPHEALATMGGNAEGQPCKFPFRFQGTSYDSCTTEGRTDGYRWCGTTEDYDRDKKYGFCPETAMSTVGGNSEGAPCVFPFTFLGNKYESCTSAGRSDGKMWCATTANYDDDRKWGFCPDQGYSLFLVAAHEFGHAMGLEHSQDPGALMAPIYTYTKNFRLSQDDIKGIQELYGASPDIDLGTGPTPTLGPVTPEICKQDIVFDGIAQIRGEIFFFKDRFIWRTVTPRDKPMGPLLVATFWPELPEKIDAVYEAPQEEKAVFFAGNEYWIYSASTLERGYPKPLTSLGLPPDVQRVDAAFNWSKNKKTYIFAGDKFWRYNEVKKKMDPGFPKLIADAWNAIPDNLDAVVDLQGGGHSYFFKGAYYLKLENQSLKSVKFGSIKSDWLGC
modifications: biotinylated for the microwell assay; left off: His tag, end not stated, state not stated
For B3, the “binding to native type I collagen (SPR, RU)” value in the assay on native type I collagen is “no reduction in collagen-binding”. In assay [1], the “binding to gelatin / denatured type I collagen (SPR, RU)” value was “no reduction in collagen-binding”.

B4: E^361A: rCBD variant, single-point alanine substitution at E^361, negative control (protein)
chain: APSPIIKFPGDVAPKTDKELAVQYLNTFYGCPKESCNLFVLKDTLKKMQKFFGLPQTGDLDQNTIETMRKPRCGNPDVANYNFFPRKPKWDKNQITYRIIGYTPDLDPETVDDAFARAFQVWSDVTPLRFSRIHDGEADIMINFGRWEHGDGYPFDGKDGLLAHAFAPGTGVGGDSHFDDDELWTLGEGQVVRVKYGNADGEYCKFPFLFNGKEYNSCTDTGRSDGFLWCSTTYNFEKDGKYGFCPHEALFTMGGNAEGQPCKFPFRFQGTSYDSCTTEGRTDGYRWCGTTEDYDRDKKYGFCPETAMSTVGGNSEGAPCVFPFTFLGNKYASCTSAGRSDGKMWCATTANYDDDRKWGFCPDQGYSLFLVAAHEFGHAMGLEHSQDPGALMAPIYTYTKNFRLSQDDIKGIQELYGASPDIDLGTGPTPTLGPVTPEICKQDIVFDGIAQIRGEIFFFKDRFIWRTVTPRDKPMGPLLVATFWPELPEKIDAVYEAPQEEKAVFFAGNEYWIYSASTLERGYPKPLTSLGLPPDVQRVDAAFNWSKNKKTYIFAGDKFWRYNEVKKKMDPGFPKLIADAWNAIPDNLDAVVDLQGGGHSYFFKGAYYLKLENQSLKSVKFGSIKSDWLGC
modifications: biotinylated for the microwell assay; left off: His tag, end not stated, state not stated
Regarding B4, the “binding to native type I collagen (SPR, RU)” value in the assay on native type I collagen is on record as “no reduction in collagen-binding”. Moreover, the “binding to gelatin / denatured type I collagen (SPR, RU)” value in assay [1] is “no reduction in collagen-binding”.

B5: F^297A: rCBD variant, single-point alanine substitution at F^297, module 2 (protein)
chain: APSPIIKFPGDVAPKTDKELAVQYLNTFYGCPKESCNLFVLKDTLKKMQKFFGLPQTGDLDQNTIETMRKPRCGNPDVANYNFFPRKPKWDKNQITYRIIGYTPDLDPETVDDAFARAFQVWSDVTPLRFSRIHDGEADIMINFGRWEHGDGYPFDGKDGLLAHAFAPGTGVGGDSHFDDDELWTLGEGQVVRVKYGNADGEYCKFPFLFNGKEYNSCTDTGRSDGFLWCSTTYNFEKDGKYGFCPHEALFTMGGNAEGQPCKFPFRAQGTSYDSCTTEGRTDGYRWCGTTEDYDRDKKYGFCPETAMSTVGGNSEGAPCVFPFTFLGNKYESCTSAGRSDGKMWCATTANYDDDRKWGFCPDQGYSLFLVAAHEFGHAMGLEHSQDPGALMAPIYTYTKNFRLSQDDIKGIQELYGASPDIDLGTGPTPTLGPVTPEICKQDIVFDGIAQIRGEIFFFKDRFIWRTVTPRDKPMGPLLVATFWPELPEKIDAVYEAPQEEKAVFFAGNEYWIYSASTLERGYPKPLTSLGLPPDVQRVDAAFNWSKNKKTYIFAGDKFWRYNEVKKKMDPGFPKLIADAWNAIPDNLDAVVDLQGGGHSYFFKGAYYLKLENQSLKSVKFGSIKSDWLGC
modifications: biotinylated for the microwell assay; left off: His tag, end not stated, state not stated
Regarding B5, the “binding to native type I collagen (SPR, RU)” value in the assay on native type I collagen is “strong reduction in binding”. Further, the “binding to gelatin / denatured type I collagen (SPR, RU)” value in assay [1] is reported as “strong reduction in binding”.

B6: Y^302A: rCBD variant, single-point alanine substitution at Y^302, module 2 (protein)
chain: APSPIIKFPGDVAPKTDKELAVQYLNTFYGCPKESCNLFVLKDTLKKMQKFFGLPQTGDLDQNTIETMRKPRCGNPDVANYNFFPRKPKWDKNQITYRIIGYTPDLDPETVDDAFARAFQVWSDVTPLRFSRIHDGEADIMINFGRWEHGDGYPFDGKDGLLAHAFAPGTGVGGDSHFDDDELWTLGEGQVVRVKYGNADGEYCKFPFLFNGKEYNSCTDTGRSDGFLWCSTTYNFEKDGKYGFCPHEALFTMGGNAEGQPCKFPFRFQGTSADSCTTEGRTDGYRWCGTTEDYDRDKKYGFCPETAMSTVGGNSEGAPCVFPFTFLGNKYESCTSAGRSDGKMWCATTANYDDDRKWGFCPDQGYSLFLVAAHEFGHAMGLEHSQDPGALMAPIYTYTKNFRLSQDDIKGIQELYGASPDIDLGTGPTPTLGPVTPEICKQDIVFDGIAQIRGEIFFFKDRFIWRTVTPRDKPMGPLLVATFWPELPEKIDAVYEAPQEEKAVFFAGNEYWIYSASTLERGYPKPLTSLGLPPDVQRVDAAFNWSKNKKTYIFAGDKFWRYNEVKKKMDPGFPKLIADAWNAIPDNLDAVVDLQGGGHSYFFKGAYYLKLENQSLKSVKFGSIKSDWLGC
modifications: biotinylated for the microwell assay; left off: His tag, end not stated, state not stated
With B6, the “binding to native type I collagen (SPR, RU)” value with native type I collagen was “strong reduction in binding”. Further, the “binding to gelatin / denatured type I collagen (SPR, RU)” value in assay [1] is given as “strong reduction in binding”.
